ChEMBL document CHEMBL5344453, “Selective Recognition of c-KIT 1 G-Quadruplex by Structural Tuning of Heteroaromatic Scaffolds and Side Chains” (ACS Med Chem Lett, 2024)
Activity calls are given as the source filed them. The rule behind the calls is not given here.

Legend:
Quadruplex DNA [1] = assay: Stabilization of G-quadruplex c-KIT1 5-FAM-GGGAGGGCGCTGGGAGGAGGG-TAMRA-3 (unknown origin) assessed as change in melting temperature at 7 uM incubated for 1 hr in dark condition by FRET-based melting assay; assay type: nucleic-acid assay
Summary of the method: (§1)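 FRET melting of dual-fluorophore (FAM/TAMRA) tagged G-quadruplex (200 nM) in 60 mM potassium cacodylate, pH 7.4. The screen used 1 μM ligand; dose series used 1, 3, 5, 7 and 10 μM. ΔTm was taken against the Tm of the same oligonucleotide without ligand.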

[2] = Reduction of c-KIT oncogene expression in human K562 cells transfected with c-KIT plasmid construct assessed as reduction in luciferase expression at 6 uM measured after 36 hrs by luciferase reporter assay; assay type: functional
Summary of the method: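 K562 cells were transfected with luciferase plasmids carrying the c-KIT, c-MYC or BCL-2 promoter G4. They were then treated with ligand (3 and 6 μM or 5.5 and 11 μM), and relative luciferase expression was measured.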

[3] = Induction of cell permeation in human c-KIT-positive K562 cell membrane assessed as fold increase in (G- quadruplex/antibody complex) BG4 foci at 3 uM measured after 24 hrs by immunofluorescence assay; assay type: functional
Summary of the method: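 K562 cells were treated with ligand (3 or 5.5 μM) and immunostained with G4-specific antibody BG4. Nuclear BG4 foci were counted by confocal microscopy and expressed relative to untreated cells.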

K562 [4] = assay: Attenuation of proto-oncogene expression in human c-KIT-positive K562 cells assessed as reduction in c-KIT oncogene expression at 6 uM measured after 24 hrs by qRT-PCR analysis relative to control; assay type: functional
Summary of the method: (§2)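 K562 cells treated 24 h at two doses per ligand (3 and 6 μM, 5.5 and 11 μM; positive control 2 and 4 μM). c-KIT, c-MYC and BCL-2 mRNA measured by qRT-PCR and normalized to housekeeping gene 18s, relative to untreated control.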

Quadruplex DNA [5] = assay: Binding affinity to G-quadruplex c-MYC 5-FAM-TGGGGAGGGTGGGGAGGGTGGGGAAGG-TAMRA-3 (unknown origin) assessed as dissociation constant by measuring thermogram by isothermal titration calorimetry (ITC) assay; assay type: nucleic-acid assay
Summary of the method: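 ITC of ligand binding to folded G4 in 100 mM Tris-KCl buffer, pH 7.4. Kd and stoichiometry were obtained from the isothermal heat curve and binding isotherm.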

Quadruplex DNA [6] = assay: Stabilization of G-quadruplex c-KIT2 5-FAM-GGGCGGGCGCGAGGGAGGGG-TAMRA-3 (unknown origin) assessed as change in melting temperature at 1 uM incubated for 1 hr in dark condition by FRET-based melting assay; assay type: nucleic-acid assay
Summary of the method: (§3)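 FRET melting of dual-fluorophore-tagged oligonucleotides (200 nM) in 60 mM potassium cacodylate buffer, pH 7.4, with ligand at 1 μM; ΔTm taken against the ligand-free oligonucleotide Tm as control.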

MCF7 = assay: Cytotoxicity against human MCF7 cells assessed as cell viability measured after 24 hrs by XTT formazan assay; assay type: functional, cell-based; settings: MCF7, 24 h
Quadruplex DNA [7] = assay: Stabilization of G-quadruplex c-MYC 5-FAM-TGGGGAGGGTGGGGAGGGTGGGGAAGG-TAMRA- 3 (unknown origin) assessed as change in melting temperature at 10 uM incubated for 1 hr in dark condition by FRET-based melting assay; assay type: nucleic-acid assay; summary of the method: as §1
Quadruplex DNA [8] = assay: Stabilization of calf thymus […] ds DNA 5-FAM-CAATCGGATCGAATTCGATCCGATTG-TAMRA-3 assessed as change in melting temperature at 1 uM incubated for 1 hr in dark condition by FRET-based melting assay; assay type: nucleic-acid assay; settings: Bos taurus; summary of the method: as §3
K562 [9] = assay: Induction of cell cycle arrest in human K562 cells assessed as accumulation at G0/G1 phase at 3 uM incubated for 24 hrs by propidium iodide based assay; assay type: functional
Summary of the method: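 K562 cells were treated with ligand (3 and 6 μM or 5.5 and 11 μM) and stained with propidium iodide. The fraction of cells in each cell-cycle phase was determined by flow cytometry.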

Quadruplex DNA [10] = assay: Binding affinity to G-quadruplex BCL-2 5-FAM-AGGGGCGGGCGCGGGAGGAAGGGGGCGGGAGCGGGGCTG-TAMRA-3 (unknown origin) assessed as dissociation constant by fluorescence spectroscopy assay; assay type: nucleic-acid assay
Summary of the method: (§4)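 Fluorimetric titration of ligand held at 1.0 μM with increasing concentrations of G4 or dsDNA until saturation. Change in ligand fluorescence intensity was fitted for Kd. Run in 100 mM Tris-KCl buffer, pH 7.4.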

Quadruplex DNA [11] = assay: Stabilization of fluorophore tagged G-quadruplex c-KIT1 (unknown origin) assessed as change in melting temperature in presence of 0 to 100 equiv calf thymus DNA at 1 uM incubated for 1 hr in dark condition by competitive FRET-based melting assay; assay type: nucleic-acid assay
Summary of the method: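 Competitive FRET melting with fluorophore-labeled c-KIT 1 G-quadruplex and 1 μM ligand. Unlabeled calf thymus DNA was added at 0, 1, 5, 10, 50 and 100 molar equivalents over the labeled DNA, and ΔTm was monitored.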

Quadruplex DNA [12] = assay: Stabilization of G-quadruplex c-KIT1 5-FAM-GGGAGGGCGCTGGGAGGAGGG-TAMRA-3 (unknown origin) assessed as change in melting temperature at 5 uM incubated for 1 hr in dark condition by FRET-based melting assay; assay type: nucleic-acid assay; summary of the method: as §1
Quadruplex DNA [13] = assay: Stabilization of G-quadruplex c-KIT1 5-FAM-GGGAGGGCGCTGGGAGGAGGG-TAMRA-3 (unknown origin) assessed as change in melting temperature at 1 uM incubated for 1 hr in dark condition by FRET-based melting assay; assay type: nucleic-acid assay; summary of the method: as §3
Quadruplex DNA [14] = assay: Binding affinity to excessive G-quadruplex c-KIT1 5-FAM-GGGAGGGCGCTGGGAGGAGGG-TAMRA-3 (unknown origin) assessed as fold increase in fluorescence intensity at 1 uM incubated for 1 hr in dark condition by fluorescence spectroscopy assay relative to VEGF; assay type: nucleic-acid assay
Summary of the method: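 Ligand (1.0 μM) titrated to saturation with increasing G-quadruplex in 100 mM Tris-KCl buffer, pH 7.4. The value is the ratio of the c-KIT 1 fold change in fluorescence intensity to the fold change obtained with VEGF or c-KIT 2.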

K562 [15] = assay: Attenuation of proto-oncogene expression in human c-KIT-positive K562 cells assessed as reduction in BCL-2 oncogene expression at 6 uM measured after 24 hrs by qRT-PCR analysis relative to control; assay type: functional; summary of the method: as §2
Calf thymus DNA = assay: Binding affinity to calf thymus ds DNA assessed as dissociation constant by fluorescence spectroscopy assay; assay type: nucleic-acid assay, Bos taurus; summary of the method: as §4

Structure (SMILES): CN(C)CCCNC(=O)c1ccc(-n2cc(-c3ccc4[nH]c5ccccc5c4c3)nn2)cc1
- ΔTm (Quadruplex DNA [1]): 26.5 °C
- inhibition at 6 µM [2]: 69%
- fold change (FC) [3]: 5.4
- inhibition at 6 µM (K562 [4]): 73%
- Kd (Quadruplex DNA [5]): 6.2 µM
- ΔTm (Quadruplex DNA [6]): 9.9 °C
- IC50 (MCF7): 19.8 µM
- ΔTm (Quadruplex DNA [7]): 17.3 °C
- ΔTm (Quadruplex DNA [8]): 0.7 °C
- Activity (K562 [9]): 74.1%
- Kd (Quadruplex DNA [10]): 4.8 µM
- Activity (Quadruplex DNA [11]): Active
- ΔTm (Quadruplex DNA [12]): 25.5 °C
- ΔTm (Quadruplex DNA [13]): 20.1 °C
- fold change (FC) (Quadruplex DNA [14]): 2.8
- inhibition at 6 µM (K562 [15]): 39%
- Kd (Calf thymus DNA): 4 µM
